# In publication PMC3184254 (Nature Chemical Biology, 2011):
# How the values were obtained:
# G9a = molecular target: T1, G9a (Homo sapiens, UniProt Q96KQ7); test: Surface plasmon resonance; type: binding; details: SPR
# T1 sequence (Q96KQ7 1-1210): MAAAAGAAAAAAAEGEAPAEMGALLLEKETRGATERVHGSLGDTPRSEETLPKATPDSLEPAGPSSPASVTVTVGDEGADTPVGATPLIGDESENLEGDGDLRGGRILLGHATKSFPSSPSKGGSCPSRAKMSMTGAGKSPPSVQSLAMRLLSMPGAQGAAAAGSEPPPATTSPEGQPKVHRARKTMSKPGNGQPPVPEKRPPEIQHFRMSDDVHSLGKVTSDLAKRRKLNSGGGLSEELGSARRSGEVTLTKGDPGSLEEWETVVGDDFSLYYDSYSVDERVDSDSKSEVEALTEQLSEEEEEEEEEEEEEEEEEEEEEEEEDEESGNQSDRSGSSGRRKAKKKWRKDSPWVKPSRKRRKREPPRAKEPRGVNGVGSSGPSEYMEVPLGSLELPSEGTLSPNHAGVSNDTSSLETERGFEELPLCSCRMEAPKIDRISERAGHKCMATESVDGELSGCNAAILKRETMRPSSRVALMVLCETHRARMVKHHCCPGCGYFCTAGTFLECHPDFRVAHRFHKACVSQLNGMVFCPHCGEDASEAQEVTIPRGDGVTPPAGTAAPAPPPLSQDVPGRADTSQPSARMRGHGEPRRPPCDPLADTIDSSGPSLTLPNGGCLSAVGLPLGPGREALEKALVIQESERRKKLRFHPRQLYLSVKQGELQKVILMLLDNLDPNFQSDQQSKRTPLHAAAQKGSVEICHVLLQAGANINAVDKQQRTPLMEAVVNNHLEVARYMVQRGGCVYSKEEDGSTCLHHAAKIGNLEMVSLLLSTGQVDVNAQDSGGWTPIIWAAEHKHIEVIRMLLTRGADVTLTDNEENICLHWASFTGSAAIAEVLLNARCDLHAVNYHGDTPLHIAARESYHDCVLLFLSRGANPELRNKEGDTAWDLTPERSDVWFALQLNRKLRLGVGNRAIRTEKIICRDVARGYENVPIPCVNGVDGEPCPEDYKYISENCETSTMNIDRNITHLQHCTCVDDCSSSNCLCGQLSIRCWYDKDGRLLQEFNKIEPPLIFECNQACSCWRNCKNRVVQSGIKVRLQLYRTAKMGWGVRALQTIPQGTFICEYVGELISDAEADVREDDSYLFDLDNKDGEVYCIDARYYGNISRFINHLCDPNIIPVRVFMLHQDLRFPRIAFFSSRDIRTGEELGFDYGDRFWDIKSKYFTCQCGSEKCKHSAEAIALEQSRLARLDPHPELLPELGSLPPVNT
# MDA-MB-231 cells = test: MTT assay, MDA-MB-231; type: cell-based, human; details: Homo sapiens, MDA-MB-231, read-out: EC50 cellular toxicity (MTT)
# [1] = test system: H3K9me2 levels in PC3 cells; test: H3K9me2 in-cell western, PC3; type: cell-based; details: Homo sapiens, PC-3, read-out: IC50 for reduction of H3K9me2 levels
# [2] = test system: H3K9me2 levels in MCF7 cells; test: H3K9me2 inhibition, MCF7; type: cell-based; details: Homo sapiens, MCF7, read-out: IC90 for H3K9me2 inhibition
# J1 mES cells = test: SSEA1 pluripotency marker immunostaining, flow cytometry; type: cell-based, mouse; details: 100 nM
# [3] = test system: MAGEA2 and DUB1 genes in J1 mES cells; test: mRNA levels of G9a-regulated endogenous genes; type: cell-based, mouse; details: day 10; versus untreated or UNC0737-treated cells
# [4] = test system: retrovirus long terminal repeat and MAGEA2 promoter in mES cells; test: Bisulfite sequencing DNA methylation in mES cells; type: cell-based, mouse; details: after 10 d of treatment
# How it was run: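 J1 mouse ES cells were grown on 0.1% gelatin in DMEM with 15% ES-qualified FBS, 4 mM L-glutamine, 0.1 mM nonessential amino acids, 1 mM pyruvate, 0.55 mM 2-mercaptoethanol and LIF. They carried a silenced HSC1 retroviral EGFP-puromycin reporter driven by the EF1a promoter.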
smiles,measurement,setting,value
COc1cc2c(NC3CCN(C(C)C)CC3)nc(C3CCCCC3)nc2cc1OCCCN1CCCC1 [UNC0638],disassociation rate (kd),G9a,0.057 s⁻¹
same,EC50,MDA-MB-231 cells,11 µM
same,IC50,[1],59 nM
same,IC90,[2],320 nM
same,SSEA1+ cells,J1 mES cells,97%
same,expression of DUB1 and MAGEA2 genes,[3],more highly expressed
same,DNA methylation of retrovirus LTR and MAGEA2 promoter,[4],induced DNA hypomethylation in a concentration-dependent manner
